Measured values published in ChEMBL document CHEMBL1128301, “Cephalosporin derivatives of doxorubicin as prodrugs for activation by monoclonal antibody-beta-lactamase conjugates” (J Med Chem, 1995).

How the values were obtained:
[1] = target: Beta-lactamase (Enterobacter cloacae) (UniProt P05364); experiment: The kinetic constant(kcat) value as spectrophotometrically by using Enterobacter cloacae P99 beta-lactamase (ECIbL) enzyme as catalyst
Summary of the method: (§1)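 Spectrophotometric hydrolysis at 23 °C in PBS with 12.5 μg/mL BSA. EClbL was used at 0.1 μg/mL; BCbL and ECbL at 1.0 μg/mL. […] Initial velocities were linear over 1 min.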

[2] = target: T1, Metallo-beta-lactamase type 2 (Bacillus cereus) (UniProt P14488); experiment: The kinetic constant(kcat) value as spectrophotometrically by using Bacillus cereus beta-lactamase (BCbL) enzyme as catalyst; summary of the method: as §1
T1 sequence (whole entry): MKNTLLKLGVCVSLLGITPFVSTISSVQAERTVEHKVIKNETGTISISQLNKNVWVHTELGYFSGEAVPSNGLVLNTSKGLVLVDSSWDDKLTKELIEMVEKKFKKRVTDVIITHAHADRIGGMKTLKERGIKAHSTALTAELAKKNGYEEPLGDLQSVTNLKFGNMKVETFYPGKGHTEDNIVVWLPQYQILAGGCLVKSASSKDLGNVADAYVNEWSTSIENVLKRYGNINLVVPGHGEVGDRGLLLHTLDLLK

[3] = target: Beta-lactamase TEM (Escherichia coli) (UniProt P62593); experiment: The kinetic constant(kcat) value as spectrophotometrically by using Escherichia coli TEM-1 beta-lactamase (ECbL) enzyme as catalyst; summary of the method: as §1
Sequence of Beta-lactamase TEM (Escherichia coli) (P62593 whole entry): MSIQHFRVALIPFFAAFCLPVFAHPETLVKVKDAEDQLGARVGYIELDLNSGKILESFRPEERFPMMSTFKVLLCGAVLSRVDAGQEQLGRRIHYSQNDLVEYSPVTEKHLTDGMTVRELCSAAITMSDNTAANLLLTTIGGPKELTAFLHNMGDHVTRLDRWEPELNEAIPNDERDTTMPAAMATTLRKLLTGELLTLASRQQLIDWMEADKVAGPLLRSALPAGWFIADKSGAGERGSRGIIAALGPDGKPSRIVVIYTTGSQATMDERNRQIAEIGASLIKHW

Sequence of Beta-lactamase (Enterobacter cloacae) (P05364 21-381 limits assumed): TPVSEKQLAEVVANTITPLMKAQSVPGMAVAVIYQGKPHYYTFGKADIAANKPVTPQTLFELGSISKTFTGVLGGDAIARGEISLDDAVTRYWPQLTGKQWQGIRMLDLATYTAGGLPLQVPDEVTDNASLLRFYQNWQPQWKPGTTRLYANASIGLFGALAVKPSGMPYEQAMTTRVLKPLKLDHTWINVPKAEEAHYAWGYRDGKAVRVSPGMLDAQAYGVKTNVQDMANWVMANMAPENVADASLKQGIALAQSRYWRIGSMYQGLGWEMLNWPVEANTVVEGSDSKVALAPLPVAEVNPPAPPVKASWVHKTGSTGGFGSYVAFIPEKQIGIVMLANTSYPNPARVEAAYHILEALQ

k cat [1]: 210 s⁻¹ | k cat [2]: 6.6 s⁻¹ | k cat [3]: 2.8 s⁻¹
SMILES: COc1cccc2c1C(=O)c1c(O)c3c(c(O)c1C2=O)C[C@@](O)(C(=O)CO)C[C@@H]3OC1CC(NC(=O)OCC2=C(C(=O)O)N3C(=O)[C@@H](NC(=O)CCCC(=O)O)[C@H]3SC2)C(O)C(C)O1 (stereo partly drawn)
